Data as given in ChEMBL document CHEMBL1821716, “Pyrazolopyridine inhibitors of B-RafV600E. Part 2: structure-activity relationships” (Bioorg Med Chem Lett, 2011).

Key:
[1] = molecular target: Serine/threonine-protein kinase B-raf (Homo sapiens, UniProt P15056, V600E); test: Inhibition of full length B-Raf V600E mutant
[2] = molecular target: Tyrosine-protein kinase Srms (Homo sapiens) (UniProt Q9H3Y6); test: Inhibition of SRMS at 1 uM
Outline: (§1)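 Kinase selectivity panel reported as percent inhibition of each kinase at a single test-compound concentration. Values are means of at least two experiments.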

[3] = molecular target: Receptor-type tyrosine-protein kinase FLT3 (Homo sapiens) (UniProt P36888); test: Inhibition of FLT3 at 1 uM; outline: as §1
Sequence of Receptor-type tyrosine-protein kinase FLT3 (Homo sapiens) (P36888 whole entry): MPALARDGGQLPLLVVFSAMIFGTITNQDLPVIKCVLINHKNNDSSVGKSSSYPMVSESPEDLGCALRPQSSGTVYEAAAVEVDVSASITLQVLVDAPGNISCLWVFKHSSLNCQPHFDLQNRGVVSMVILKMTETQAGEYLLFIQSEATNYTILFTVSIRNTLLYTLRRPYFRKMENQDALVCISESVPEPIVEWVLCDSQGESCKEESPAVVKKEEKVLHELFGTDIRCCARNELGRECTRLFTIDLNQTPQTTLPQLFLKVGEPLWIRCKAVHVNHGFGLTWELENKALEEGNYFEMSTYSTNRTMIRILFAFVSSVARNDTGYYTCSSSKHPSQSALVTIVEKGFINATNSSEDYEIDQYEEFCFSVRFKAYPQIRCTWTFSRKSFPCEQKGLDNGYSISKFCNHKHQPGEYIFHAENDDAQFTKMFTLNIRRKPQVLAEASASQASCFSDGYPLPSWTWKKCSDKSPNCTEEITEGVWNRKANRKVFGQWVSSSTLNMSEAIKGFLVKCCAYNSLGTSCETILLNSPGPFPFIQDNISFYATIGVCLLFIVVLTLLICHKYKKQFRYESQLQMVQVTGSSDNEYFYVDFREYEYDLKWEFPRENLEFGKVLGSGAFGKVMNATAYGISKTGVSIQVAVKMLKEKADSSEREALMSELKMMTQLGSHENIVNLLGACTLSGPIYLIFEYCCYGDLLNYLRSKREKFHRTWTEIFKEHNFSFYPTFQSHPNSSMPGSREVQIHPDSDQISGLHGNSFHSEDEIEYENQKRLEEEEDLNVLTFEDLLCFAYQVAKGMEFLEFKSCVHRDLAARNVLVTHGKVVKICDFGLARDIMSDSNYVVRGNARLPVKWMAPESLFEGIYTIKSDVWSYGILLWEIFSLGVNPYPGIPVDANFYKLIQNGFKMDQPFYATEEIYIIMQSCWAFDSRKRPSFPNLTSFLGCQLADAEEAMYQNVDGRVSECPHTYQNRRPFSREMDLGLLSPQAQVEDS

[4] = Inhibition of basal ERK phosphorylation in human MALME-3M cells; type: cell-based
[5] = molecular target: Tyrosine-protein kinase Fgr (Homo sapiens) (UniProt P09769); test: Inhibition of FGR at 1 uM; outline: as §1
Sequence of Tyrosine-protein kinase Fgr (Homo sapiens) (P09769 2-529 limits assumed): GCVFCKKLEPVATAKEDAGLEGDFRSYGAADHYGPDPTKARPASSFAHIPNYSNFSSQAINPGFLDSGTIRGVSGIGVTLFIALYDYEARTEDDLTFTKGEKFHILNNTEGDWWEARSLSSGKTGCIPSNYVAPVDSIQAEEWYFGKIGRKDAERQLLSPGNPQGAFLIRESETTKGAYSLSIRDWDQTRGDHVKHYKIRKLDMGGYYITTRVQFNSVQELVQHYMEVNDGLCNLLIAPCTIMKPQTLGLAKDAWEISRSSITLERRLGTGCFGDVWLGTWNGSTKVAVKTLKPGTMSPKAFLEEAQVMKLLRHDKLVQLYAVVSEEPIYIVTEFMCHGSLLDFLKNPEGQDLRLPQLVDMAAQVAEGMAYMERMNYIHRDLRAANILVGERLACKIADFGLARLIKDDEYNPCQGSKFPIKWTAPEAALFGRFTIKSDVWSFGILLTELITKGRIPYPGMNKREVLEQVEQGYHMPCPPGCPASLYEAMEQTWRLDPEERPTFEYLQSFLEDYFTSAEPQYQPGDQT

[6] = molecular target: Proto-oncogene tyrosine-protein kinase Src (Homo sapiens) (UniProt P12931); test: Inhibition of SRC at 1 uM; outline: as §1
Sequence of Proto-oncogene tyrosine-protein kinase Src (Homo sapiens) (P12931 2-536 limits assumed): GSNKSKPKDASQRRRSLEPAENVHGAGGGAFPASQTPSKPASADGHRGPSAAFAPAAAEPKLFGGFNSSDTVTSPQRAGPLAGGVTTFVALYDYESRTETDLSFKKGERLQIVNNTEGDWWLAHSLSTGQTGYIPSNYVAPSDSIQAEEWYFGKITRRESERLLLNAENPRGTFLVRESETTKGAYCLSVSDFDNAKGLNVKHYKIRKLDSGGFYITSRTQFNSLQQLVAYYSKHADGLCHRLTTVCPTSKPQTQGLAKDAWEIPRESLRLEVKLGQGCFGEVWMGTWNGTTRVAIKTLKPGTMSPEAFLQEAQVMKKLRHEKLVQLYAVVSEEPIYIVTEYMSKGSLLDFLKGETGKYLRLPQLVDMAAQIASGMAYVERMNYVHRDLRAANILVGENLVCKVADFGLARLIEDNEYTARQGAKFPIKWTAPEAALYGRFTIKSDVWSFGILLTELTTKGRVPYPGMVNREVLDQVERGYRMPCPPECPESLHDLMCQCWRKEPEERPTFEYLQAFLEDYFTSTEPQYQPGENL

[7] = molecular target: T1, Aurora kinase A (Homo sapiens) (UniProt O14965); test: Inhibition of aurora A at 1 uM; outline: as §1
T1 sequence (whole entry): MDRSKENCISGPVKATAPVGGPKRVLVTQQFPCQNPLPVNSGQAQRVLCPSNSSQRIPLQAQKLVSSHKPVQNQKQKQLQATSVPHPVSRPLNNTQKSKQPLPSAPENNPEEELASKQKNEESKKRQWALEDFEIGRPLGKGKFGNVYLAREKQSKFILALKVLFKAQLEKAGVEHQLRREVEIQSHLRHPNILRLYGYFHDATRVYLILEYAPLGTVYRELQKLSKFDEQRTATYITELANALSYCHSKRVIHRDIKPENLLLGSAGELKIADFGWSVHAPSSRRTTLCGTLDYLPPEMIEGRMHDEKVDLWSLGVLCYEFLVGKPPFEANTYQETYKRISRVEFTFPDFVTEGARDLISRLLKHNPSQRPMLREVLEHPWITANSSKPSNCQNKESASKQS

[8] = molecular target: Protein-tyrosine kinase 6 (Homo sapiens) (UniProt Q13882); test: Inhibition of PTK6 at 1 uM; outline: as §1
Sequence of Protein-tyrosine kinase 6 (Homo sapiens) (Q13882 whole entry, looked up): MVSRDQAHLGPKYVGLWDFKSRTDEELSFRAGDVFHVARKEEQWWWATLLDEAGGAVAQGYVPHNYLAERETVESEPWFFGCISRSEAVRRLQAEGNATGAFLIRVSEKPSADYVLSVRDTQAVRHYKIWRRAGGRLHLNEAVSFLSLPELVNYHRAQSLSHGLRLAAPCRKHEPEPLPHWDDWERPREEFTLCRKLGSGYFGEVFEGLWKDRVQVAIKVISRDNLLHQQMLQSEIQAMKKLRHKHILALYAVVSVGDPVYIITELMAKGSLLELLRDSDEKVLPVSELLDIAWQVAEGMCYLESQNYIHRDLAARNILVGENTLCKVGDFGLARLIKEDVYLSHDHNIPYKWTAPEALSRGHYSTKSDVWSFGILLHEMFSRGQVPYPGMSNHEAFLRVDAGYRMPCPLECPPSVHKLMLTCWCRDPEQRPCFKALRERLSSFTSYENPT

[9] = molecular target: Tyrosine-protein kinase Lck (Homo sapiens) (UniProt P06239); test: Inhibition of LCK at 1 uM; outline: as §1
Sequence of Tyrosine-protein kinase Lck (Homo sapiens) (P06239 2-509 limits assumed): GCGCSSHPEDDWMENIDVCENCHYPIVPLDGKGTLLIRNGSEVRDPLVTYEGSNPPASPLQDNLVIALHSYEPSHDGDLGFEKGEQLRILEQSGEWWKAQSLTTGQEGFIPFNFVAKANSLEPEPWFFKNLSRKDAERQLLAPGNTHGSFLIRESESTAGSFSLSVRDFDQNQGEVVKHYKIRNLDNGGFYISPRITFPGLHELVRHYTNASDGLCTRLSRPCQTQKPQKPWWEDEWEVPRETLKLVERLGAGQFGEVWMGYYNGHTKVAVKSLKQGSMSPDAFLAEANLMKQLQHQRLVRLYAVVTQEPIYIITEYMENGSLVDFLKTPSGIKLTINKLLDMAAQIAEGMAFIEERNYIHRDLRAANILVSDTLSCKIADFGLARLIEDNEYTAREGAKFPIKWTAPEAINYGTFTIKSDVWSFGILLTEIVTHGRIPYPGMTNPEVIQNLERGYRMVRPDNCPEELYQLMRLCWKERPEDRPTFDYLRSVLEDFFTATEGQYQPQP

Sequence of Tyrosine-protein kinase Srms (Homo sapiens) (Q9H3Y6 whole entry): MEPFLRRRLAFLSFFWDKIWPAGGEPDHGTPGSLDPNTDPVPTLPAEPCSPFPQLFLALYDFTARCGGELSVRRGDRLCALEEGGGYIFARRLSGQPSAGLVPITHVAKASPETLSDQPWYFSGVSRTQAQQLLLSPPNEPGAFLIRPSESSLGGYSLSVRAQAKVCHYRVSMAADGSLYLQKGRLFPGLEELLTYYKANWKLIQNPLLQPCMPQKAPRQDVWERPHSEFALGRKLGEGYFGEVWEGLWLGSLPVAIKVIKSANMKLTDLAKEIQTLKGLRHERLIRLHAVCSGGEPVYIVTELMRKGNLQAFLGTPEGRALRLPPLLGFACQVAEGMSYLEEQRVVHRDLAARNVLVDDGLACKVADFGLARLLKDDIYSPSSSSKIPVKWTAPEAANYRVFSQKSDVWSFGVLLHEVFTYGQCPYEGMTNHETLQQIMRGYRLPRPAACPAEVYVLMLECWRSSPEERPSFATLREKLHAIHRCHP
Sequence of Serine/threonine-protein kinase B-raf (P15056 2-766 V600E limits assumed): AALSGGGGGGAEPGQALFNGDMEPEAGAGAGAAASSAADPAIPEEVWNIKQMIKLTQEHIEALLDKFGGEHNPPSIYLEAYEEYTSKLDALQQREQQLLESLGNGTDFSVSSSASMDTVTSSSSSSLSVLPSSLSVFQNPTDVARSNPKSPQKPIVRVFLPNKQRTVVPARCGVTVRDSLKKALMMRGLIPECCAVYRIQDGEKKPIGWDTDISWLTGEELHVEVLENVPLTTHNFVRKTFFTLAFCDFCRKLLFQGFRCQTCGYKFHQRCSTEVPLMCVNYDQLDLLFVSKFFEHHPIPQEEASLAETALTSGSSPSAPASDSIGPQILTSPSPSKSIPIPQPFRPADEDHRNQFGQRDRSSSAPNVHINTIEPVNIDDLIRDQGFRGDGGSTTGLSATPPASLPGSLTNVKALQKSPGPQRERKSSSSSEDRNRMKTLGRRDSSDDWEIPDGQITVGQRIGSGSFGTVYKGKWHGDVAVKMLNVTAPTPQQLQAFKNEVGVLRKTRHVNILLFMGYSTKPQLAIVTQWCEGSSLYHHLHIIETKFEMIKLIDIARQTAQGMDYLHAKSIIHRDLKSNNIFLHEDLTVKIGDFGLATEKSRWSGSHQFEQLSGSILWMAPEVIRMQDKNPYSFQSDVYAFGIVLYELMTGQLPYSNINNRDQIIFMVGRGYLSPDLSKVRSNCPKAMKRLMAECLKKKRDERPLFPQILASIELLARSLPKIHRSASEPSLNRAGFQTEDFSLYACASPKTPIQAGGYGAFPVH

SMILES	IC50 [1] [nM]	IC50 [4] [nM]	also measured
COc1n[nH]c2ncc(NC(=O)c3c(F)ccc(NS(=O)(=O)c4cccc(F)c4)c3F)cc12	0.7	12	inhibition [2]: 98%; inhibition [3]: 77%; inhibition [5]: 98%; inhibition [6]: 77%; inhibition [7]: 52%; inhibition [8]: 101%; inhibition [9]: 96%
COc1n[nH]c2ncc(NC(=O)c3c(F)ccc(NS(=O)(=O)N4CCCC4)c3F)cc12	8.6	18	inhibition [2]: 105%; inhibition [3]: 85%; inhibition [5]: 101%; inhibition [6]: 52%; inhibition [7]: 47%; inhibition [8]: 105%; inhibition [9]: 90%
CCCS(=O)(=O)Nc1ccc(F)c(C(=O)Nc2cnc3[nH]nc(OCC(F)(F)F)c3c2)c1F	5.3	28	–
CCCS(=O)(=O)Nc1ccc(F)c(C(=O)Nc2cnc3[nH]nc(OCC4CCC4)c3c2)c1F	3.5	76	–
COc1n[nH]c2ncc(NC(=O)c3c(F)ccc(NS(=O)(=O)CCCF)c3F)cc12	1.3	13	–
CCN(C)S(=O)(=O)Nc1ccc(F)c(C(=O)Nc2cnc3[nH]ccc3c2)c1F	400	340	–
O=C(Nc1cnc2[nH]ccc2c1)c1c(F)ccc(NS(=O)(=O)CCCF)c1F	19	75	–
CCCS(=O)(=O)Nc1ccc(F)c(C(=O)Nc2cnc3[nH]nc(O[C@@H]4CCOC4)c3c2)c1F	6.9	62	–
CCCS(=O)(=O)Nc1ccc(F)c(C(=O)Nc2cnc3[nH]nc(CC)c3c2)c1F	9.2	84	–
CCCS(=O)(=O)Nc1ccc(Cl)c(C(=O)Nc2cnc3[nH]ccc3c2)c1	88	2100	–
CCCS(=O)(=O)Nc1ccc(F)c(C(=O)Nc2cnc3[nH]cc(C)c3c2)c1F	16	62	–
COc1n[nH]c2ncc(NC(=O)c3c(F)ccc(NS(=O)(=O)c4ccc(F)cc4)c3F)cc12	46	340	–
CCNS(=O)(=O)Nc1ccc(F)c(C(=O)Nc2cnc3[nH]nc(OC)c3c2)c1F	18	180	–
CCCS(=O)(=O)Nc1ccc(F)c(C(=O)Nc2cnc3[nH]nc(OC)c3c2)c1OC	110	180	–
COc1n[nH]c2ncc(NC(=O)c3c(F)ccc(NS(=O)(=O)c4cccnc4)c3F)cc12	0.5	83	–
CCN(C)S(=O)(=O)Nc1ccc(F)c(C(=O)Nc2cnc3[nH]nc(OC)c3c2)c1F	29	28	–
CCCS(=O)(=O)Nc1ccc(F)c(C(=O)Nc2cnc3[nH]cc(I)c3c2)c1F	2.2	60	–
CCCS(=O)(=O)Nc1ccc(F)c(C(=O)Nc2cnc3[nH]nc(OCC4COC4)c3c2)c1F	4.2	43	–

SMILES	IC50 [1] [nM]	IC50 [4] [nM]	also measured
CCCCS(=O)(=O)Nc1ccc(F)c(C(=O)Nc2cnc3[nH]ccc3c2)c1F	40	120	–
CCCS(=O)(=O)Nc1cc(F)cc(C(=O)Nc2cnc3[nH]nc(OC)c3c2)c1F	7.5	80	–
CCCS(=O)(=O)Nc1ccc(F)c(C(=O)Nc2cnc3[nH]nc(OC)c3c2)c1	150	350	–
CN(C)S(=O)(=O)Nc1ccc(F)c(C(=O)Nc2cnc3[nH]ccc3c2)c1F	200	260	–
CCCS(=O)(=O)Nc1cc(F)c(F)c(C(=O)Nc2cnc3[nH]ccc3c2)c1F	19	410	–
COc1n[nH]c2ncc(NC(=O)c3c(F)ccc(NS(=O)(=O)c4ccccc4F)c3F)cc12	1.8	9.1	–
COc1n[nH]c2ncc(NC(=O)c3c(F)ccc(NS(=O)(=O)CC4CC4)c3F)cc12	17	31	–
CCCS(=O)(=O)Nc1cccc(C(=O)Nc2cnc3[nH]ccc3c2)c1F	87	290	–
COc1n[nH]c2ncc(NC(=O)c3c(F)ccc(NS(=O)(=O)NCC(F)F)c3F)cc12	13	500	–
CCCS(=O)(=O)Nc1ccc(Cl)c(C(=O)Nc2cnc3[nH]ccc3c2)c1Cl	8.3	206	–
COc1n[nH]c2ncc(NC(=O)c3c(F)ccc(NS(=O)(=O)c4cc(F)ccc4F)c3F)cc12	1	20	–
COc1n[nH]c2ncc(NC(=O)c3c(F)ccc(NS(=O)(=O)N(C)C)c3F)cc12	18	63	–
COc1n[nH]c2ncc(NC(=O)c3c(F)ccc(NS(=O)(=O)Cc4ccccc4)c3F)cc12	190	830	–
CCCS(=O)(=O)Nc1ccc(F)c(C(=O)Nc2cnc3[nH]nc(I)c3c2)c1F	1.8	36	–
CCCS(=O)(=O)Nc1ccc(Cl)c(C(=O)Nc2cnc3[nH]ccc3c2)c1F	17	190	–
COc1n[nH]c2ncc(NC(=O)c3c(F)ccc(NS(=O)(=O)c4ccccn4)c3F)cc12	16	280	–
CCCS(=O)(=O)Nc1cc(F)c(F)c(C(=O)Nc2cnc3[nH]nc(OC)c3c2)c1F	2.3	100	–
CCCS(=O)(=O)Nc1ccc(F)c(C(=O)Nc2cnc3[nH]nc(OC)c3c2)c1F	–	19	inhibition [2]: 94%; inhibition [3]: 52%; inhibition [5]: 88%; inhibition [6]: 22%; inhibition [7]: 1%; inhibition [8]: 83%; inhibition [9]: 56%
